The source made the active and inactive calls. No cut-off for these calls is given here.
Tests used:
[1] = molecular target: Protein arginine N-methyltransferase 5 (Homo sapiens) (UniProt O14744); test: Inhibition of PRMT5 in TGFbeta1-stimulated human HS578T cells assessed as decrease in H4R3me2s protein expression at 500 nM for 4 days by immunoblot analysis; assay type: cell-based; conditions: Hs-578T, time 4.0 day
In short: (§1)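 Immunoblots of A549 or HS578T cells given or not given 10 nM TGFβ1 for 2 days and 500 nM inhibitor for 4 days. Probes were histone methylarginine marks and EMT-related proteins.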

A549 [2] = test: Cytotoxicity against human A549 cells assessed as decrease in cell viability at 500 nM for 4 days by microscopic analysis; assay type: functional, cell-based; conditions: time 4.0 day
[3] = molecular target: Protein arginine N-methyltransferase 5 (Homo sapiens) (UniProt O14744); test: Inhibition of PRMT5 in TGFbeta1-stimulated human A549 cells assessed as decrease in H4R3me2s protein expression at 500 nM for 4 days by immunoblot analysis; assay type: cell-based; conditions: time 4.0 day; in short: as §1
[4] = molecular target: Protein arginine N-methyltransferase 5 (Homo sapiens) (UniProt O14744); test: Inhibition of PRMT5 in TGFbeta1-stimulated human A549 cells assessed as decrease in H3R2me2s protein expression at 500 nM for 4 days by immunoblot analysis; assay type: cell-based; conditions: time 4.0 day; in short: as §1
IMR-90 = test: Cytotoxicity against human IMR-90 cells assessed as effect on cell viability at 500 nM for 4 days by microscopic analysis; assay type: toxicity, cell-based; conditions: imr-90, 96 h, 0.5 µM, time 4 day
[5] = molecular target: Protein arginine N-methyltransferase 5 (Homo sapiens) (UniProt O14744); test: Inhibition of PRMT5 in TGFbeta1-stimulated human A549 cells assessed as increase in vimentin protein expression at 500 nM for 4 days by immunoblot analysis; assay type: cell-based; conditions: time 4.0 day; in short: as §1
[6] = molecular target: Protein arginine N-methyltransferase 5 (Homo sapiens) (UniProt O14744); test: Inhibition of PRMT5 in human A549 cells assessed as decrease in SmD3 methylation at 0.01 to 5 uM for 4 days by immunoblot analysis; assay type: cell-based; conditions: dose 0.01-5 µM, time 4.0 day
In short: (§2)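 A549 cells were exposed to 0, 10 nM, 100 nM, 500 nM, 1 μM or 5 μM for 4 days. Lysates were blotted for SYM10 (methylated SmD3) and GAPDH. Extracted histones were blotted for H4R3me2s and H3, with DB71 staining of the histones.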

[7] = molecular target: Protein arginine N-methyltransferase 5 (Homo sapiens) (UniProt O14744); test: Inhibition of PRMT5 in human IMR-90 cells assessed as effect on histone […] methylation for 4 days by immunoblot analysis; assay type: cell-based; conditions: time 4.0 day
[8] = molecular target: Protein arginine N-methyltransferase 5 (Homo sapiens) (UniProt O14744); test: Inhibition of PRMT5 in human IMR-90 cells assessed as effect on SmD3 methylation for 4 days by immunoblot analysis; assay type: cell-based; conditions: time 4.0 day
Hs-578T = test: Anticancer activity against human Hs-578T cells assessed as decrease in TGFbeta1-induced cell invasion at 500 nM for 4 days by crystal violet staining based matrigel assay; assay type: functional; conditions: time 4.0 day
In short: (§3)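 Matrigel invasion through 8 μm pores in A549, SK-MES-1 or HS578T cells, with or without 500 nM inhibitor for 4 days and with or without 10 nM TGFβ1 for 2 days. Invaded cells on the membrane underside were stained with crystal violet, imaged by phase-contrast at 20X and counted. Mean ± S.E.M. of three independent experiments; one-way ANOVA.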

[9] = molecular target: Protein arginine N-methyltransferase 5 (Homo sapiens) (UniProt O14744); test: Inhibition of PRMT5 in TGFbeta1-stimulated human HS578T cells assessed as decrease in H3R2me2s protein expression at 500 nM for 4 days by immunoblot analysis; assay type: cell-based; conditions: Hs-578T, time 4.0 day; in short: as §1
SK-MES-1 = test: Anticancer activity against human SK-MES-1 cells assessed as decrease in TGFbeta1-induced cell invasion at 500 nM for 4 days by crystal violet staining based matrigel assay; assay type: functional; conditions: time 4.0 day; in short: as §3
[10] = molecular target: Protein arginine N-methyltransferase 5 (Homo sapiens) (UniProt O14744); test: Inhibition of PRMT5 in human A549 cells assessed as decrease in histone […] methylation at 0.01 to 5 uM for 4 days by immunoblot analysis; assay type: cell-based; conditions: dose 0.01-5 µM, time 4.0 day; in short: as §2
NCI-H460 = test: Anticancer activity against human NCI-H460 cells assessed as decrease in TGFbeta1-induced cell invasion at 500 nM for 4 days by crystal violet staining based matrigel assay; assay type: functional; conditions: time 4.0 day
A549 [11] = test: Anticancer activity against human A549 cells assessed as decrease in cell migration at 500 nM for 4 days by crystal violet staining based matrigel assay; assay type: functional; conditions: time 4.0 day
[12] = molecular target: Protein arginine N-methyltransferase 5 (Homo sapiens) (UniProt O14744); test: Inhibition of PRMT5 in TGFbeta1-stimulated human HS578T cells assessed as decrease in H3R2me1 protein expression at 500 nM for 4 days by immunoblot analysis; assay type: cell-based; conditions: Hs-578T, time 4.0 day; in short: as §1
NCI-H1339 = test: Anticancer activity against human NCI-H1339 cells assessed as decrease in TGFbeta1-induced cell invasion at 500 nM for 4 days by crystal violet staining based matrigel assay; assay type: functional; conditions: time 4.0 day
A549 [13] = test: Anticancer activity against human A549 cells assessed as decrease in TGFbeta1-induced cell invasion at 500 nM for 4 days by crystal violet staining based matrigel assay; assay type: functional; conditions: time 4.0 day; in short: as §3
[14] = molecular target: Protein arginine N-methyltransferase 5 (Homo sapiens) (UniProt O14744); test: Inhibition of PRMT5 in TGFbeta1-stimulated human A549 cells assessed as decrease in H3R2me1 protein expression at 500 nM for 4 days by immunoblot analysis; assay type: cell-based; conditions: time 4.0 day; in short: as §1
A549 [15] = test: Anticancer activity against human A549 cells assessed as decrease in cell invasion at 500 nM for 4 days by crystal violet staining based matrigel assay; assay type: functional; conditions: time 4.0 day
In short: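 A549 cells were exposed to 500 nM for 0 or 4 days, then run in a Matrigel invasion assay through 8 μm porous polycarbonate membranes. Crystal violet-stained invaded cells on the underside were imaged by phase-contrast at 20X and quantified. Three independent experiments, mean ± S.E.M., one-way ANOVA.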

[16] = molecular target: Protein arginine N-methyltransferase 5 (Homo sapiens) (UniProt O14744); test: Inhibition of PRMT5 in TGFbeta1-stimulated human A549 cells assessed as increase in snail protein expression at 500 nM for 4 days by immunoblot analysis; assay type: cell-based; conditions: time 4.0 day; in short: as §1
[17] = molecular target: Protein arginine N-methyltransferase 5 (Homo sapiens) (UniProt O14744); test: Inhibition of PRMT5 in TGFbeta1-stimulated human A549 cells assessed as decrease in decrease in E-cadherin protein expression at 500 nM for 4 days by immunoblot analysis; assay type: cell-based; conditions: time 4.0 day; in short: as §1
A549 [18] = test: Anticancer activity in human A549 cells assessed as TGFbeta1-induced cell morphology change for 4 days by microscopic analysis; assay type: functional, cell-based; conditions: dose 500.0 nM, time 4.0 day
In short: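 A549 cells were given or not given 500 nM for 4 days and 10 nM TGFβ1 for 2 days. Cell morphology was imaged by microscopy, with inserts at higher magnification.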

Sequence of Protein arginine N-methyltransferase 5 (Homo sapiens) (O14744 whole entry): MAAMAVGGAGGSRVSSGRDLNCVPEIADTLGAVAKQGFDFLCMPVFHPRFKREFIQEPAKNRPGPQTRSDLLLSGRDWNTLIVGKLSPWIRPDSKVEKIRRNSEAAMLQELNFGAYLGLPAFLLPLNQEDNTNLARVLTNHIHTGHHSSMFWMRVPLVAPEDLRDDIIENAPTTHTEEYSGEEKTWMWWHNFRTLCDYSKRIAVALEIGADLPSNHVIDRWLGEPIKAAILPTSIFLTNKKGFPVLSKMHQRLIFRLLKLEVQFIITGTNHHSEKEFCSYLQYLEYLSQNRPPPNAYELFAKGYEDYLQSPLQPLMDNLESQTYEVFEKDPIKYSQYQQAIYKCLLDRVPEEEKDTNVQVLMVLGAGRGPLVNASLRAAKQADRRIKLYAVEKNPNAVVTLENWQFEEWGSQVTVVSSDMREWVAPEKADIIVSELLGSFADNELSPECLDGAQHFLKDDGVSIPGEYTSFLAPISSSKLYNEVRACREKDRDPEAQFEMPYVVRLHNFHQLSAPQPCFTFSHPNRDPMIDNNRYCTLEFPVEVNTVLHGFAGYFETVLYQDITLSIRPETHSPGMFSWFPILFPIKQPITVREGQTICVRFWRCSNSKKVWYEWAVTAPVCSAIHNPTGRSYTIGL

inhibition [1]: Active
inhibition [3]: Active
inhibition [4]: Active
inhibition [5]: Active
inhibition [6]: Active
inhibition [7]: inactive
inhibition [8]: inactive
inhibition [9]: Active
inhibition [10]: Active
inhibition [12]: Active
inhibition [14]: Active
inhibition [16]: Active
inhibition [17]: Active
Structure (SMILES): O=C(NC[C@H](O)CN1CCc2ccccc2C1)c1ccnc(NC2CCC2)c1
inhibition (A549 [2]): Active
Activity (IMR-90): Non-Toxic
inhibition (Hs-578T): Active
inhibition (SK-MES-1): Active
inhibition (NCI-H460): Active
inhibition (A549 [11]): Active
inhibition (NCI-H1339): Active
inhibition (A549 [13]): Active
inhibition (A549 [15]): Active
Activity (A549 [18]): Active
